A short description of test [1]: Inhibition of gp120 (His 105 residue) in HIV-1 BG505 infected in dog Cf2Th-CD4/CCR5 cells assessed as inhibition of viral entry incubated for 30 mins prior to infection and further incubated for 48 to 72 hrs in presence of firefly D-luciferin free acid and ATP by single-round infection luciferase assay. It counts as cell-based. The settings on record: Human immunodeficiency virus 1, BG505, Cf2Th-CD4/CCR5. In a few lines:
(§1)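 Cf2Th canine cells expressing CD4 and CCR5 were infected with the named HIV-1 strain in the presence of compound. IC50 was taken as the concentration giving 50% inhibition of viral infection, reported as mean ± SD. Groups were compared by one-tailed unpaired t test (N = 3).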

Test [2] in a line: Inhibition of gp120 (Gln 105 residue) in HIV-1 JR-FL infected in dog Cf2Th-CD4/CCR5 cells assessed as inhibition of viral entry incubated for 30 mins prior to infection and further incubated for 48 to 72 hrs in presence of firefly D-luciferin free acid and ATP by single-round infection luciferase assay. In kind it is cell-based. The conditions noted are these: Human immunodeficiency virus 1, JR-FL. The essentials:
as §1

We go through 12 compounds from ChEMBL document CHEMBL4823331, “Identification of gp120 Residue His105 as a Novel Target for HIV-1 Neutralization by Small-Molecule CD4-Mimics” (ACS Med Chem Lett, 2021).

Molecules are shown by their SMILES.

On to `CNCc1ccc2c(c1)C[C@H](CNC(=N)N)[C@H]2NC(=O)C(=O)Nc1ccc(Cl)c(F)c1`, for which the half-maximal inhibitory concentration (IC50) (as a rule, the concentration at which inhibition is half-maximal) in test [1] is 226 µM; in test [2] it was 9 µM. The like results for `CNCc1ccc2c(c1)[C@H](NC(=O)C(=O)Nc1ccc(Cl)c(F)c1)[C@@H](CNC(=N)N)[C@@H]2CCCO` were, in that order, 164 µM and 9.45 µM. Regarding `CNCc1ccc2c(c1)[C@@H](CCC(=O)CO)[C@H](CNC(=N)N)[C@H]2NC(=O)C(=O)Nc1ccc(Cl)c(F)c1`, the IC50 turned out to be 166 µM in test [1] and 4.97 µM in test [2].

Take `CNCc1ccc2c(c1)[C@H](NC(=O)C(=O)Nc1ccc(Cl)c(F)c1)[C@@H](CNC(=N)N)[C@@H]2CCC(O)CO` (stereo not given in full): the figures for the IC50 in test [1] and in test [2] were greater than 300 µM and 19.5 µM, respectively. Consider `CNCc1ccc2c(c1)[C@@H](CC[C@H](O)CO)[C@H](CNC(=N)N)[C@H]2NC(=O)C(=O)Nc1ccc(Cl)c(F)c1`, for which the IC50 in test [2] is 17.7 µM. Still for that read-out and setting: to `CNCc1ccc2c(c1)[C@@H](CC[C@@H](O)CO)[C@H](CNC(=N)N)[C@H]2NC(=O)C(=O)Nc1ccc(Cl)c(F)c1` belongs 22 µM; to `CCCC[C@@H]1c2cc(CNC)ccc2[C@H](NC(=O)C(=O)Nc2ccc(Cl)c(F)c2)[C@H]1CNC(=N)N`, 32.5 µM. Consider `CNCc1ccc2c(c1)[C@@H](CCCO)[C@H](CNC(=N)N)[C@H]2NC(=O)C(=O)Nc1ccc(Cl)c(F)c1`, for which the IC50 stood at 136 µM in test [1] and 8.25 µM in test [2]. For `C=CCC[C@@H]1c2ccc(CNC)cc2[C@H](NC(=O)C(=O)Nc2ccc(Cl)c(F)c2)[C@H]1CNC(=N)N` the same measures were greater than 100 µM and 16.2 µM. In the case of `CNCc1ccc2c(c1)[C@H](NC(=O)C(=O)Nc1ccc(Cl)c(F)c1)[C@@H](CNC(=N)N)[C@@H]2CC[C@H](O)CO`, the IC50 in test [2] worked out at 27.8 µM. As for `C=CCC[C@@H]1c2cc(CNC)ccc2[C@H](NC(=O)C(=O)Nc2ccc(Cl)c(F)c2)[C@H]1CNC(=N)N`, the concentration for half-maximal inhibition (IC50) in test [1] was determined as 106 µM; in test [2] it was 9.22 µM. Turning to `CNCc1ccc2c(c1)[C@@H](CCC(O)CO)[C@H](CNC(=N)N)[C@H]2NC(=O)C(=O)Nc1ccc(Cl)c(F)c1` (mixture of isomers), the IC50 amounted to 130 µM in test [1] and 8.29 µM in test [2].
